Test results as given in ChEMBL document CHEMBL4477265, “Design and synthesis of cis-restricted benzimidazole and benzothiazole mimics of combretastatin A-4 as antimitotic agents with apoptosis inducing ability” (Bioorg Med Chem Lett, 2016).
The source made the active and inactive calls. The calls are words filed in the database; no cut-off is given here.

What was measured:
HeLa [1] = assay: Antiproliferative activity against human HeLa cells after 48 hrs by sulforhodamine B assay; format: functional
HepG2 = assay: Antiproliferative activity against human HepG2 cells after 48 hrs by sulforhodamine B assay; format: functional; conditions: HepG2, 48 h
A549 = assay: Antiproliferative activity against human A549 cells after 48 hrs by sulforhodamine B assay; format: functional; conditions: A549, 48 h
DU-145 = assay: Antiproliferative activity against human DU145 cells after 48 hrs by sulforhodamine B assay; format: functional; conditions: DU-145, 48 h
HeLa [2] = assay: Cell cycle arrest in human HeLa cells assessed as accumulation at G0 phase at 40 nM after 48 hrs by propidium iodide staining based flow cytometry (reference value: 5.64%); format: functional
HeLa [3] = assay: Cell cycle arrest in human HeLa cells assessed as accumulation at G0 phase at 60 nM after 48 hrs by propidium iodide staining based flow cytometry (reference value: 5.64%); format: functional
HeLa [4] = assay: Cell cycle arrest in human HeLa cells assessed as accumulation at G1 phase at 40 nM after 48 hrs by propidium iodide staining based flow cytometry (reference value: 73.28%); format: functional
HeLa [5] = assay: Cell cycle arrest in human HeLa cells assessed as accumulation at G1 phase at 60 nM after 48 hrs by propidium iodide staining based flow cytometry (reference value: 73.28%); format: functional
HeLa [6] = assay: Cell cycle arrest in human HeLa cells assessed as accumulation at S phase at 40 nM after 48 hrs by propidium iodide staining based flow cytometry (reference value: 3.52%); format: functional
HeLa [7] = assay: Cell cycle arrest in human HeLa cells assessed as accumulation at S phase at 60 nM after 48 hrs by propidium iodide staining based flow cytometry (reference value: 3.52%); format: functional
HeLa [8] = assay: Cell cycle arrest in human HeLa cells assessed as accumulation at G2/M phase at 40 nM after 48 hrs by propidium iodide staining based flow cytometry (reference value: 17.56%); format: functional
HeLa [9] = assay: Cell cycle arrest in human HeLa cells assessed as accumulation at G2/M phase at 60 nM after 48 hrs by propidium iodide staining based flow cytometry (reference value: 17.56%); format: functional
Tubulin (Sus scrofa) = Tubulin (Sus scrofa) (UniProt P02554+P02550); assay: Inhibition of porcine brain tubulin polymerization at 3 uM measured at 1 min interval for 1 hr by fluorescence plate reader assay relative to control
Chain of Tubulin (Sus scrofa) (P02550 whole entry, looked up): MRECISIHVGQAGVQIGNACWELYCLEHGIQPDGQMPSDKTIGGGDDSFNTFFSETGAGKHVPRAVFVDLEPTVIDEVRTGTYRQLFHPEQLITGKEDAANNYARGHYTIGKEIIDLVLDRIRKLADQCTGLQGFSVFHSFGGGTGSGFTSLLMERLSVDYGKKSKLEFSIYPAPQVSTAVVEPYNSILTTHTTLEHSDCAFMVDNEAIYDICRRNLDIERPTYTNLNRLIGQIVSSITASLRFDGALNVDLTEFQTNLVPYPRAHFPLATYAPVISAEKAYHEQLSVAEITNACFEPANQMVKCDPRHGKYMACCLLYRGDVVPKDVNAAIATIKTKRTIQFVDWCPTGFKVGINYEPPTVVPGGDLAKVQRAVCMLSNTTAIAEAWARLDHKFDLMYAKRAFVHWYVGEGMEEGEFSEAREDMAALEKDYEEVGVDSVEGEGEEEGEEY
Chain of Tubulin (Sus scrofa) (P02554 whole entry, looked up): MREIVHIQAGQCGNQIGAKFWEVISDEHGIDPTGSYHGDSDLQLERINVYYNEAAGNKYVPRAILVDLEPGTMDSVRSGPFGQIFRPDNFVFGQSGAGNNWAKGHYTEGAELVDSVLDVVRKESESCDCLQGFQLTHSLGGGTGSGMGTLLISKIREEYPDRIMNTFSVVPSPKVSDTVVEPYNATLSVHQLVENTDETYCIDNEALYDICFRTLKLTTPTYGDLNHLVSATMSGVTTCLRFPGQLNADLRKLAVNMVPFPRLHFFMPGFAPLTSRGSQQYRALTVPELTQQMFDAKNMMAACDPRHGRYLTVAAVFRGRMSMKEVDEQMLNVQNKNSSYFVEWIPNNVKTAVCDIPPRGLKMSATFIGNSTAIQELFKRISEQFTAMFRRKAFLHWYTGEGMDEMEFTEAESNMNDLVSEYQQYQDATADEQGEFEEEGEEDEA
Summary of the method: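 Tubulin polymerization followed by fluorescence (excitation 360 nm, emission 420 nm) over 1 h at 37 °C, test agents at 3 μM; inhibition expressed as percentage of polymerization versus untreated control.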

Tubulin = Tubulin (Sus scrofa, UniProt P02554+P02550); assay: Inhibition of porcine brain tubulin polymerization measured at 1 min interval for 1 hr by fluorescence plate reader assay
HeLa [10] = assay: Cell cycle arrest in human HeLa cells assessed as accumulation at G2/M phase after 48 hrs by propidium iodide staining based flow cytometry; format: functional
Tubulin (Homo sapiens) = Tubulin (Homo sapiens) (UniProt P68371+Q9H4B7+P0DPH7+P68366+Q13509+Q71U36+P04350+Q3ZCM7+P07437+P68363+Q9BQE3+Q6PEY2+Q13885+Q9BVA1+Q9BUF5); assay: Inhibition of tubulin polymerization in human HeLa cells assessed as induction of microtubule disruption at 60 nM after 48 hrs by confocal microscopic analysis; format: cell-based
Summary of the method: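 HeLa cells grown on sterile cover slips, exposed 48 h at 60 nM, immunostained with α-tubulin antibody; microtubule network organization examined by confocal imaging.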

HeLa [11] = assay: Induction of inner mitochondrial membrane potential depolarization in isolated mitochondria from human HeLa cells at 40 to 60 nM after 48 hrs by JC-1 staining based fluorescence plate reader assay; format: functional
Summary of the method: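 Mitochondria isolated and incubated with JC-1 dye alongside treatment at 40 and 60 nM; red/green fluorescence emission ratio recorded as the index of inner membrane potential, with untreated mitochondria as control.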

HeLa [12] = assay: Induction of apoptosis in human HeLa cells assessed as caspase-3 activation using AFC-labeled caspase-3 substrate at 40 to 60 nM after 24 to 48 hrs by fluorescence plate reader assay relative to combretastatin A-4; format: functional
Summary of the method: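 HeLa cells exposed at 40 and 60 nM; caspase-3 and caspase-9 activity measured fluorimetrically with conjugated caspase substrates at two time points.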

HeLa [13] = assay: Induction of apoptosis in human HeLa cells assessed as caspase-9 activation using AFC-labeled substrate at 40 to 60 nM after 24 to 48 hrs by fluorescence plate reader assay relative to combretastatin A-4

FC(F)(F)c1ccc(Cl)c(-c2ncccc2-c2nc3ccccc3s2)c1
GI50 (HeLa [1]): 4.89 µM
GI50 (HepG2): 15 µM
GI50 (A549): 7.41 µM
GI50 (DU-145): 5.49 µM

COc1cc2nc(-c3cccnc3-c3cc(OC)c(OC)c(OC)c3)[nH]c2cc1OC
GI50 (HeLa [1]): 1.7 µM
GI50 (HepG2): 1.5 µM
GI50 (A549): 2.5 µM
GI50 (DU-145): 0.6 µM

COc1ccc2nc(-c3cccnc3-c3ccc(C(F)(F)F)cc3)[nH]c2c1
GI50 (A549): 38.2 µM
GI50 (DU-145): 32.1 µM

FC(F)(F)c1ccc(Cl)c(-c2ncccc2-c2nc3ccc(Cl)cc3s2)c1
GI50 (HeLa [1]): 5.8 µM
GI50 (HepG2): 1.2 µM
GI50 (A549): 1.5 µM

COc1ccc2nc(-c3cccnc3-c3cc(OC)c(OC)c(OC)c3)sc2c1
GI50 (HeLa [1]): 0.06 µM
GI50 (HepG2): 0.26 µM
GI50 (A549): 0.13 µM
GI50 (DU-145): 0.18 µM
Activity (HeLa [2]): 13.27%
Activity (HeLa [3]): 25.35%
Activity (HeLa [4]): 51.22%
Activity (HeLa [5]): 19.54%
Activity (HeLa [6]): 11.86%
Activity (HeLa [7]): 14.3%
Activity (HeLa [8]): 23.65%
Activity (HeLa [9]): 40.8%
inhibition (Tubulin (Sus scrofa)): 60.1%
IC50 (Tubulin): 2.01 µM
Activity (HeLa [10]): Dose-dependent effect
inhibition (Tubulin (Homo sapiens)): Active
Activity (HeLa [11]): Active
fold change (FC) (HeLa [12]): 2
fold change (FC) (HeLa [13]): 2

COc1ccc(-c2ncccc2-c2nc3ccccc3[nH]2)cc1OC
GI50 (HepG2): 12.4 µM
GI50 (DU-145): 5.8 µM

COc1cc(-c2ncccc2-c2nc3ccccc3[nH]2)cc(OC)c1OC
GI50 (HeLa [1]): 2.6 µM
GI50 (HepG2): 3.5 µM
GI50 (A549): 4.5 µM
GI50 (DU-145): 14.6 µM

FC(F)(F)c1ccc(-c2ncccc2-c2nc3ccc(Cl)cc3[nH]2)cc1
GI50 (HeLa [1]): 15.8 µM
GI50 (A549): 18.4 µM

COc1ccc2nc(-c3cccnc3-c3ccc(OC)c(OC)c3)[nH]c2c1
GI50 (HeLa [1]): 16.6 µM
GI50 (HepG2): 44.8 µM
GI50 (A549): 27.6 µM
GI50 (DU-145): 12 µM

COc1ccc(-c2ncccc2-c2nc3ccc(OC)cc3s2)cc1
GI50 (HeLa [1]): 8.1 µM
GI50 (A549): 13.3 µM

COc1ccc(-c2ncccc2-c2nc3ccc(Cl)cc3s2)cc1
GI50 (HeLa [1]): 7.7 µM
GI50 (HepG2): 3.9 µM
GI50 (A549): 7.9 µM
GI50 (DU-145): 0.19 µM

COc1ccc(-c2ncccc2-c2nc3cc(OC)c(OC)cc3[nH]2)cc1OC
GI50 (HeLa [1]): 7.7 µM
GI50 (HepG2): 1.9 µM
GI50 (A549): 7.9 µM
GI50 (DU-145): 4.19 µM

COc1ccc2nc(-c3cccnc3-c3ccc(C(F)(F)F)cc3)sc2c1
GI50 (HeLa [1]): 15.7 µM
GI50 (A549): 17 µM

COc1ccc2nc(-c3cccnc3-c3cc(C(F)(F)F)ccc3Cl)sc2c1
GI50 (HeLa [1]): 0.04 µM
GI50 (HepG2): 0.079 µM
GI50 (A549): 0.091 µM
GI50 (DU-145): 0.052 µM
Activity (HeLa [2]): 8.13%
Activity (HeLa [3]): 20.47%
Activity (HeLa [4]): 43%
Activity (HeLa [5]): 15.19%
Activity (HeLa [6]): 24.62%
Activity (HeLa [7]): 10.3%
Activity (HeLa [8]): 24.26%
Activity (HeLa [9]): 54.05%
inhibition (Tubulin (Sus scrofa)): 68.3%
IC50 (Tubulin): 1.91 µM
Activity (HeLa [10]): Dose-dependent effect
inhibition (Tubulin (Homo sapiens)): Active
Activity (HeLa [11]): Active
fold change (FC) (HeLa [12]): 2
fold change (FC) (HeLa [13]): 2

COc1ccc(S(=O)(=O)Nc2cccnc2Nc2ccc(O)cc2)cc1 [ABT-751]
GI50 (HeLa [1]): 4.8 µM
GI50 (HepG2): 2.8 µM
GI50 (A549): 1.8 µM
GI50 (DU-145): 1.2 µM

COc1ccc2nc(-c3cccnc3-c3cc(C(F)(F)F)ccc3Cl)[nH]c2c1
GI50 (HeLa [1]): 0.15 µM
GI50 (HepG2): 0.76 µM
GI50 (A549): 0.75 µM
GI50 (DU-145): 0.21 µM

COc1ccc(-c2ncccc2-c2nc3cc(OC)c(OC)cc3[nH]2)cc1
GI50 (HeLa [1]): 21.4 µM
GI50 (HepG2): 42.5 µM
GI50 (A549): 19.5 µM

COc1ccc(-c2ncccc2-c2nc3ccc(OC)cc3[nH]2)cc1
GI50 (DU-145): 19.6 µM

COc1ccc(-c2ncccc2-c2nc3ccc(Cl)cc3[nH]2)cc1
GI50 (DU-145): 34.7 µM

COc1cc2nc(-c3cccnc3-c3cc(OC)c(OC)c(OC)c3)sc2cc1OC
GI50 (HeLa [1]): 1.6 µM
GI50 (HepG2): 0.5 µM
GI50 (A549): 0.5 µM
GI50 (DU-145): 0.6 µM

COc1cc(-c2ncccc2-c2nc3ccccc3s2)cc(OC)c1OC
GI50 (HeLa [1]): 4.8 µM
GI50 (HepG2): 3.5 µM
GI50 (A549): 3.2 µM
GI50 (DU-145): 4.1 µM

COc1ccc(-c2ncccc2-c2nc3cc(OC)c(OC)cc3s2)cc1OC
GI50 (HeLa [1]): 13.5 µM
GI50 (HepG2): 1.2 µM
GI50 (A549): 7.58 µM
GI50 (DU-145): 5.91 µM

FC(F)(F)c1ccc(-c2ncccc2-c2nc3ccc(Cl)cc3s2)cc1
GI50 (HeLa [1]): 20.4 µM
GI50 (HepG2): 32.5 µM
GI50 (A549): 19.5 µM

COc1ccc(/C=C\c2cc(OC)c(OC)c(OC)c2)cc1O [COMBRETASTATIN A4]
GI50 (HeLa [1]): 0.06 µM
GI50 (HepG2): 0.08 µM
GI50 (A549): 0.06 µM
GI50 (DU-145): 0.07 µM
Activity (HeLa [2]): 25.87%
Activity (HeLa [3]): 24.78%
Activity (HeLa [4]): 17.92%
Activity (HeLa [5]): 17.29%
Activity (HeLa [6]): 17.34%
Activity (HeLa [7]): 16.44%
Activity (HeLa [8]): 38.87%
Activity (HeLa [9]): 41.48%
Activity (HeLa [11]): Active

COc1ccc2nc(-c3cccnc3-c3ccc(OC)c(OC)c3)sc2c1
GI50 (HeLa [1]): 6.2 µM
GI50 (HepG2): 2.2 µM
GI50 (A549): 1.7 µM
GI50 (DU-145): 6.8 µM

COc1ccc(-c2ncccc2-c2nc3ccccc3s2)cc1OC
GI50 (HeLa [1]): 1.8 µM
GI50 (HepG2): 0.7 µM
GI50 (A549): 0.2 µM
GI50 (DU-145): 3.6 µM

COc1ccc(-c2ncccc2-c2nc3cc(OC)c(OC)cc3s2)cc1
GI50 (HeLa [1]): 11.3 µM
GI50 (HepG2): 30.9 µM
GI50 (A549): 59.1 µM

COc1ccc2nc(-c3cccnc3-c3cc(OC)c(OC)c(OC)c3)[nH]c2c1
GI50 (HeLa [1]): 5 µM
GI50 (HepG2): 0.84 µM
GI50 (A549): 1.5 µM
GI50 (DU-145): 0.29 µM
